Source: ChEMBL document CHEMBL5113504, “Discovery of potent benzoxaborole inhibitors against SARS-CoV-2 main and dengue virus proteases” (Eur J Med Chem, 2022)
Calls of active or inactive are those of the source. The rule behind the calls is not given here.

Tests used:
[1] = biological target: Genome polyprotein (dengue virus type 2) (UniProt P29990); experiment: Inhibition of full length DENV2 NS2B-NS3 protease in human HeLa cells expressing luciferase reporter gene at 12.5 uM incubated for 24 hrs by luminescence analysis relative to control; assay type: cell-based
Method in brief: (§1)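 Stable DENV2pro reporter HeLa cells seeded at 2×10^4 per well and dosed immediately; 24 h at 37 °C, lysed 15 min, coelenterazine (2.75 μM in PBS) injected, luminescence read 5 s. Triplicates; % inhibition vs untreated cells; EC50 by 4-parameter fit with cell-free background subtraction.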

[2] = biological target: Replicase polyprotein 1ab (Severe acute respiratory syndrome coronavirus 2) (UniProt P0DTD1); experiment: Inhibition of C-terminal His tagged SARS CoV-2 main protease transfected in Escherichia coli BL21 (DE3) using 2-Abz-Ser-AlaVal-Leu-Gln-Ser-Gly-Tyr(3-NO2)-Arg-OH as substrate at 50 uM preincubated for 15 mins followed by substrate addition and measured after 15 mins by FRET assay relative to control; conditions: time 30.0 min
HeLa [3] = experiment: Cytotoxicity against human HeLa cells expressing luciferase-based DENV-2 protease reporter system assessed as reduction in cell viability by celltiter-blue assay; assay type: toxicity
Method in brief: (§2)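 CellTiter-Blue viability in HeLa reporter cells or Huh-7 cells, on plates run in parallel with the reporter or titer-reduction assay under the same treatment; each concentration in triplicate.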

Genome polyprotein [4] = biological target: T1, Genome polyprotein (dengue virus type 2, UniProt P29990); experiment: Inhibition of full length DENV2 NS2B-NS3 protease in human HeLa cells expressing luciferase reporter gene incubated for 24 hrs by luminescence analysis; assay type: cell-based; method in brief: as §1
[5] = biological target: Replicase polyprotein 1ab (Severe acute respiratory syndrome coronavirus 2) (UniProt P0DTD1); experiment: Binding affinity to C-terminal His tagged SARS CoV-2 main protease transfected in Escherichia coli BL21 (DE3) assessed as covalent bond formation by measuring mass adduct at 100 uM by ESI-TOF analysis
Method in brief: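 Compounds at 100 μM incubated with active Mpro (3 μM) in 50 mM Tris-HCl pH 7.4, 100 mM NaCl, 20% v/v ethylene glycol, 0.0016% Brij 58; adducts sought by LC-ESI-TOF MS, C18 column, water/acetonitrile with 0.1% formic acid gradient, negative mode.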

HeLa [6] = experiment: Cytotoxicity against human HeLa cells expressing renilla luciferase reporter construct assessed as reduction in cell viability at 12.5 uM by luciferase based analysis; assay type: toxicity
[7] = Permeability of compound in PBS at pH 7.4 measured after 5 hrs by HPLC-UV based PAMPA assay; assay type: ADME; conditions: pH 7.4, 5 h
[8] = Selectivity index, ratio of EC50 for inhibition of full length DENV2 NS2B-NS3 protease in human HeLa cells expressing luciferase reporter gene to IC50 for inhibition of C-terminal His tagged SARS CoV-2 main protease transfected in Escherichia coli BL21 (DE3); assay type: cell-based
Genome polyprotein [9] = biological target: T1, Genome polyprotein; experiment: Chemical stability of the compound in DENV2 NS2B-NS3 protease assay buffer assessed as DENV2 NS2B-NS3 protease-mediated amide bond cleavage by measuring reduction in AUC at 100 uM measured after 8 hrs by HPLC analysis; assay type: ADME; conditions: dengue virus type 2, buffer
Method in brief: (§3)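 Compound incubated with isolated protease (SARS-CoV-2 Mpro or DENV-2 protease) in that enzyme's assay buffer for 8 h; remaining compound quantified by HPLC with UV/Vis detection (peak AUC).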

[10] = Selectivity index, ratio of CC50 for cytotoxicity against human HeLa cells expressing luciferase-based DENV-2 protease reporter system to EC50 for inhibition of full length DENV2 NS2B-NS3 protease in human HeLa cells expressing luciferase reporter gene; assay type: toxicity, cell-based; conditions: read-out: Ratio CC50/EC50
[11] = biological target: T2, Replicase polyprotein 1ab (Severe acute respiratory syndrome coronavirus 2, UniProt P0DTD1); experiment: Inhibition of C-terminal His tagged SARS CoV-2 main protease transfected in Escherichia coli BL21 (DE3) using 2-Abz-Ser-AlaVal-Leu-Gln-Ser-Gly-Tyr(3-NO2)-Arg-OH as substrate preincubated for 15 mins followed by substrate addition and measured after 15 mins by FRET assay
[12] = biological target: Replicase polyprotein 1ab (Severe acute respiratory syndrome coronavirus 2) (UniProt P0DTD1); experiment: Inhibition of C-terminal His tagged SARS CoV-2 main protease transfected in Escherichia coli BL21 (DE3) at 50 uM incubated in presence of DTT
Method in brief: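 Mpro fluorogenic inhibition assay repeated with 1 mM DTT added to the assay buffer.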

[13] = biological target: T2, Replicase polyprotein 1ab; experiment: Chemical stability of the compound in SARS-CoV-2 main protease assay buffer assessed as SARS-CoV-2 main protease-mediated amide bond cleavage at 100 uM measured after 8 hrs by HPLC based UV-Vis analysis; assay type: ADME; conditions: severe acute respiratory syndrome coronavirus 2, buffer; method in brief: as §3
dengue virus type 2 = experiment: Antiviral activity against Dengue virus serotype 2 infected in Huh-7 cells assessed as reduction in virus titer at 12.5 uM incubated for 48 hrs followed by infection of Vero E6 cells with supernatant and measured after 7 days by crystal violet staining based analysis relative to control; assay type: functional; design: scale not given: the % may be the effect or the level left; conditions: time 9 day
Method in brief: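 Huh-7 cells (1×10^4/well, overnight) infected with DENV-2 at MOI 1 for 2 h, medium changed, compound added; 48 h, triplicate supernatants pooled. Titer by plaque assay: Vero E6 infected 1 h with 10^-1 to 10^-6 dilutions, plaque medium 7 days, formaldehyde-fixed, crystal violet stained, plaques counted.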

Huh-7 = experiment: Cytotoxicity against human Huh-7 cells infected with Dengue virus serotype 2 assessed as reduction in cell viability by celltiter-blue assay; assay type: toxicity, cell-based; method in brief: as §2

SMILES | inhibition [1] [%] | inhibition [2] [%] | CC50 (HeLa [3]) [µM] | EC50 (Genome polyprotein [4]) [µM] | further results
CCCCCC(=O)Nc1ccc2c(c1)B(O)OC2 | 37.2 | < 10 | > 200 | 19.2 | 
CC(C(=O)Nc1ccc2c(c1)B(O)OC2)c1cccc(Oc2ccccc2)c1 (stereo not drawn) | 76.7 | 19 | > 50 | 3.1 | 
CC(C)(C)NC(=O)N[C@H](C(=O)N1C[C@H]2[C@@H]([C@H]1C(=O)NC(CC1CCC1)C(=O)C(N)=O)C2(C)C)C(C)(C)C (stereo partly drawn) |  | 70.8 |  |  | Activity [5]: Active
CN(c1ccc2c(c1)B(O)OC2)S(=O)(=O)c1ccc(Cl)cc1 | 24.2 | < 10 | > 50 | > 50 | Activity (HeLa [6]): Non-Toxic
O=C(Nc1ccc2c(c1)B(O)OC2)c1cccc(Oc2ccccc2)c1 | 77.4 | 34.6 | > 50 | 6.4 | 
O=C(Nc1ccc2c(c1)B(O)OC2)c1ccccc1OCc1ccccc1 | 66.7 | 40.6 | > 50 | 6.1 | permeability [7]: Permeable
N#Cc1ccc(CNc2ccc3c(c2)B(O)OC3)cc1 | 41.8 | < 10 | > 100 |  | 
O=[N+]([O-])c1ccc2c(c1)B(O)OC2 | 14.5 | < 10 | > 100 |  | 
O=C(Nc1ccc2c(c1)B(O)OC2)c1ccc(OCc2ccccc2)cc1 | 54.4 | 39.6 | > 50 | 8.8 | 
O=C(NCc1ccc(B(O)O)cc1)c1cccc(OCc2ccccc2)c1 | 29.3 | 18.5 | > 50 | 14 | Ratio [8]: 5
O=C(Nc1ccc2c(c1)B(O)OC2)OCc1ccccc1 | 67.5 | < 10 | > 50 | 4 | 
O=C(Nc1ccccc1)Nc1ccc2c(c1)B(O)OC2 | 31 | 15.9 | > 200 | 22.5 | 
O=C(Nc1ccc2c(c1)B(O)OC2)c1ccc(OCc2ccc(Cl)cc2)cc1 | 31.3 | 20.4 | > 50 | 14.5 | Stability (Genome polyprotein [9]): Stable; permeability [7]: Permeable
OB1OCc2cc(F)ccc21 [TAVABOROLE] | 15.3 | < 10 | > 50 |  | 
O=C(Nc1ccc2c(c1)B(O)OC2)c1cccc(OCC2CCCCC2)c1 | 79.1 | 29.3 | 123 |  | 
O=C(Nc1ccc2c(c1)B(O)OC2)c1cccc(OCc2c(Cl)cccc2Cl)c1 |  | 32.6 | 39.7 |  | selectivity ratio [10]: 74; permeability [7]: Permeable
Nc1ccc2c(c1)B(O)OC2 | < 10 | 17.5 | > 100 |  | Activity (HeLa [6]): Non-Toxic
O=C(Nc1ccc2c(c1)B(O)OC2)c1cccc(OCc2ccccc2)n1 |  | 99.6 | 124 |  | IC50 [11]: 38.5 µM

SMILES | inhibition [1] [%] | inhibition [2] [%] | CC50 (HeLa [3]) [µM] | EC50 (Genome polyprotein [4]) [µM] | further results
O=C(Nc1ccc2c(c1)B(O)OC2)c1cccc(OCc2ccc(Cl)cc2)c1 |  | 43.5 | 75.3 |  | Stability (Genome polyprotein [9]): Stable
O=C(Nc1cccc(B(O)O)c1)c1cccc(OCc2ccccc2)c1 | 65.1 | < 10 | > 50 | 12.5 | Activity (HeLa [6]): Non-Toxic; Ratio [8]: 5; permeability [7]: Permeable
N=C(N)Nc1ccc2c(c1)B(O)OC2 | < 10 | 88 | > 100 |  | Activity (HeLa [6]): Non-Toxic; IC50 [11]: 10 µM; inhibition [12]: Active; permeability [7]: Impermeable
O=C(Nc1ccc2c(c1)B(O)OC2)c1ccc(C(F)(F)F)cc1 | < 10 | 21 | > 50 |  | Activity (HeLa [6]): Non-Toxic
O=C(Nc1cccc(C(=O)Nc2ccc3c(c2)B(O)OC3)c1)c1ccccc1 | 51.5 | 45.6 | > 200 | 13.1 | Stability [13]: Stable; IC50 [11]: 52.3 µM
O=C(Nc1ccc2c(c1)B(O)OC2)c1ccc(N2CCOCC2)cc1 | 41.1 | 12.7 | > 50 | 17.1 | Activity (HeLa [6]): Non-Toxic
O=C(Nc1ccc2c(c1)B(O)OC2)c1ccc(Oc2ccccc2)cc1 | 79.7 | 19.5 | > 50 | 3.5 | Stability (Genome polyprotein [9]): Stable; permeability [7]: Permeable
OB1OCc2ccccc21 [BENZOXABOROLE] | < 10 | < 10 | > 100 |  | Activity (HeLa [6]): Non-Toxic
N#Cc1ccc(COc2cccc(C(=O)Nc3ccc4c(c3)B(O)OC4)c2)cc1 |  | 43.4 | > 200 |  | permeability [7]: Permeable
O=S(=O)(Nc1ccc2c(c1)B(O)OC2)c1ccc(Cl)cc1 | 51.6 | < 10 | > 50 | 9.2 | permeability [7]: Permeable
COc1cccc(COc2cccc(C(=O)Nc3ccc4c(c3)B(O)OC4)c2)c1 | 90 | 45.7 | > 200 |  | 
Nc1ccc(C(=O)Nc2ccc3c(c2)B(O)OC3)cc1 | 14.3 | 39.7 | > 200 |  | 
Cc1cccc(COc2cccc(C(=O)Nc3ccc4c(c3)B(O)OC4)c2)c1 | 85.2 | 55.5 | 72.6 |  | Activity (dengue virus type 2): 72.6%; Activity (Huh-7): Non-Toxic; IC50 [11]: 59.8 µM
O=C(Oc1cncc(Cl)c1)c1cccs1 |  | 95 |  |  | IC50 [11]: 1.7 µM
COc1cccc(C(=O)Nc2ccc3c(c2)B(O)OC3)c1 | 60.1 | 24.3 | > 100 | 6.4 | 
O=C(Nc1ccc2c(c1)B(O)OC2)c1cccc(NCc2ccccc2)c1 | 73.6 | 46.9 | 144 | 5.2 | IC50 [11]: 56.9 µM
Cc1onc(-c2ccc(F)cc2)c1C(=O)Nc1ccc2c(c1)B(O)OC2 | 32.6 | < 10 | > 100 | 21.6 | Activity (HeLa [6]): Non-Toxic
